Source: PubChem (several laboratories)
Compounds with a hit are over-represented: about 2.2% of the library has one in this group of screens.
GRK2 aptamer HTS: compounds blocking aptamer binding on GRK2 – biochemical, human GRK2, bead flow cytometry, HTS, primary screen. Beta-adrenergic receptor kinase 1 (Homo sapiens), P25098. FAM-aptamer displacement from GRK2. inhibition of aptamer binding, % at 10 µM. actives 0.59% (n = 330,000). AID 488847, 2010;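 active = inhibition of aptamer binding above 40%, roughly 3 SD of noise, on plates passing a quality check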;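 note: median bead fluorescence of bound FAM aptamer so fluorescent compounds give negative values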
Target sequence (P25098 whole entry, looked up): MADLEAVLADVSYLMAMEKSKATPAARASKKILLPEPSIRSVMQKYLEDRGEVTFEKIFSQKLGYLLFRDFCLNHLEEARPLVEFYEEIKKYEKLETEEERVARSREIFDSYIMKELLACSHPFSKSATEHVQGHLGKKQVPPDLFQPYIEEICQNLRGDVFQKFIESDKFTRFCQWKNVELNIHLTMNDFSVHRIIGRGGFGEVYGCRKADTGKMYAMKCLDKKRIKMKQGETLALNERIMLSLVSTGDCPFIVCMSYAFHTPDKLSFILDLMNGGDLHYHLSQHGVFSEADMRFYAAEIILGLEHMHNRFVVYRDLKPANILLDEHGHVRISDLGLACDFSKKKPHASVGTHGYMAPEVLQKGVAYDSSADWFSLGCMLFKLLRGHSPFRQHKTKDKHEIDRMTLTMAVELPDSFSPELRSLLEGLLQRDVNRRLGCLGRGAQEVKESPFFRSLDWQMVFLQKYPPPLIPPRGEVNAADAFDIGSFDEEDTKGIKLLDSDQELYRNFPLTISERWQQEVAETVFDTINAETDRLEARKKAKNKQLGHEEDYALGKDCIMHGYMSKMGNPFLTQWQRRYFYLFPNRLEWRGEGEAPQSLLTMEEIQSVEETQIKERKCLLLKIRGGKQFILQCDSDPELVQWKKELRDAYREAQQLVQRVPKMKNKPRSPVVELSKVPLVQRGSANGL
NS3 helicase inh: inhibitors of HCV NS3 helicase, primary screen, biochemical, Cy5 molecular beacon fluorescence. Hepatitis C virus NS3 helicase. NS3 helicase DNA unwinding. inhibition, % at 10.9 µM. actives 0.56% (n = 290,000);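 active = inhibition above the mean of all tested compounds plus 3 SD, set per campaign, cut at about 35% in these data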;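 note: 0% = DMSO wells and 100% = thioflavine S control wells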
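Material: hepatitis C virus NS3 helicase domain fragment enzyme; measured by: Cy5 fluorescence, 0 and 60 min reads; control set: DMSO and thioflavine S; incubation: 60 min unwinding reaction at 25 °C after ATP addition; read-out basis: % inhibition from 60/0 min fluorescence ratio, DMSO 0%, thioflavine S 100%; repeats: singlicate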
GPR7 antag: GPR7 receptor antagonists, primary screen, cell-based, fluorescence, single concentration. GPR7-expressing cells, fluorescence antagonist assay. inhibition, % at 4.4 µM. actives 1.1% (n = 290,000); in the data active = inhibition above about 16%, passing the limit was not always enough;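 note: cells stimulated with the agonist NPW; 0% = agonist with vehicle and 100% = vehicle without agonist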
DAGLB inh: DAGLB lipase inhibitors, primary screen, biochemical, fluorescence, HTS; HEK293T DAGLB membrane lysate, EnzChek fluorogenic substrate; inhibition, % at 5.17 µM; actives 0.059% (n = 340,000); AID 504411, 2011; in the data active = inhibition above about 34%;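 note: 0% = enzyme with vehicle and 100% = wells lacking enzyme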
DNA FID counter-1: compounds displacing fluorescent DNA intercalator, primary screen, artefact control for HCV NS3 helicase inhibitor project, biochemical, FID fluorescence | DNA fluorescent intercalator displacement | inhibition, % at 7.9 µM | actives 0.17% (n = 290,000);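 note: 0% = vehicle and 100% = reference compound; higher means more ethidium bromide displaced from hairpin DNA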
core dimer inh: inhibitors of HCV core protein dimerization, primary screen, biochemical, TR-FRET, high-throughput; TR-FRET GST/Flag-core106 dimerization, 1536-well; inhibition, % at 5 µM; actives 0.33% (n = 300,000);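 active = inhibition above the mean of all tested compounds plus 3 SD, set per screening campaign, cut at about 45% in these data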
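Assay system: GST-tagged and Flag-tagged HCV core protein residues 1-106 / Times: compound-protein-antibody incubation 4 h at 22.5 °C / Signal: time-resolved FRET, ex 340 nm, em 617 and 671 nm / Evaluation: % inhibition based on acceptor/donor emission ratio / Benchmarks: wells lacking GST-core106 and wells with excess unlabelled core106 / Repeats: singlicate, one well per compound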
NS3 helicase cf: HCV NS3 helicase inhibitors, retest, confirmation, biochemical, Cy5 molecular beacon fluorescence, triplicate; inhibition, % at 10.9 µM; actives 31% (n = 1,600); NS3 helicase DNA unwinding; shares compounds with NS3 helicase inh;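 active = inhibition above the mean of all tested compounds plus 3 SD, cutoff set per campaign, cut at about 36% in these data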
DNA FID counter-2: compounds displacing fluorescent DNA intercalator, artefact control for HCV NS3 helicase inhibitor project, biochemical, FID fluorescence, triplicate; shares compounds with NS3 helicase inh; DNA fluorescent intercalator displacement; inhibition, % at 7.9 µM; actives 4% (n = 1,600); AID 1945, 2009;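 note: 0% = vehicle and 100% = reference compound; higher means more displacement of ethidium bromide from the DNA hairpin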
DNA FID DR: compounds displacing fluorescent intercalator from DNA, dose response, counter-screen for HCV NS3 helicase inhibitor project, biochemical, fluorescence | shares compounds with NS3 helicase inh | 120 tested, under 10 active | IC50, µM | AID 2172, 2009 | fluorescent intercalator displacement from DNA; call rule not given here
Starred values were filed as active, the others as inactive; nt = not tested or not shown. Cut-off read from the data, not from the text of the source, unless noted: active = inhibition above about 37%; inactive = the rest.

SMILES | GRK2 aptamer HTS | NS3 helicase inh | GPR7 antag | DAGLB inh | DNA FID counter-1 | core dimer inh | NS3 helicase cf | DNA FID counter-2 | others
Nc1c(C(=O)Nc2ccccc2F)sc2nc(-c3ccco3)ccc12 | 1 | 59* | 11 | 5 | -16 | 48* | 74* | 6 | DNA FID DR=>79
CCCc1cc(=O)oc2cc(C)c(CN3CCCC3)c(O)c12 | 0 | 40* | -4 | 17 | -18 | 53* | 41* | -22
CCN1C(=O)[C@H]2[C@@H](c3ccc(-c4cccc(Cl)c4)cc3)N[C@@](C)(C(=O)OC)[C@H]2C1=O | 1 | nt | nt | 1 | nt | 9 | nt | nt
Cc1ccc(C(=O)C2=C(O)C(=O)N(Cc3cccnc3)C2c2cccc(Oc3ccccc3)c2)o1 (stereo unspecified) | 1 | 45* | -18 | nt | -66 | 23 | 86* | -37 | DNA FID DR=>79
CC(C)c1nnc(NC(=O)Cc2cccs2)s1 | 0 | -4 | 2 | 3 | 5 | -2 | nt | nt
CC1(NC(=O)Nc2cccc(Br)c2)CCS(=O)(=O)C1 (stereo unspecified) | 0 | nt | nt | 0 | nt | nt | nt | nt
O=c1c(C(c2ccc(Cl)cc2)c2c(O)nc3n(c2=O)CCS3)c(O)nc2n1CCS2 | 4 | 47* | 7 | -1 | -5 | 1 | 23 | 2
COc1cc(OC)c2c(O)c3c(c(-c4c5c(c(O)c6c(OC)cc(OC)cc46)CO[C@@H](C)[C@H]5O)c2c1)[C@H](O)[C@H](C)OC3 | 0 | 36* | -14 | 28 | -31 | 54* | 69* | -20
CN(C(=O)Cn1nnc(-c2ccccc2)n1)C1CCS(=O)(=O)C1 (stereo unspecified) | 0 | nt | nt | 0 | nt | 1 | nt | nt
COc1cc(C(NC(C)=O)NC(C)=O)ccc1OCc1ccccc1 | 2 | 20 | -1 | 1 | 1 | -4 | nt | nt
CC1(C)Cc2c(cnn2-c2ccc(F)cc2)C(NC(=O)C2=CC(=O)CC(C)(C)O2)C1 (stereo unspecified) | nt | nt | nt | 2 | nt | nt | nt | nt
COc1ccc(/C=C2\N=C(C)OC2=O)cc1OC | 0 | 38* | -1 | -1 | -11 | -15 | -13 | 18
O=c1ccc(S(=O)(=O)N2CCCC2)cn1Cc1ccc(F)cc1 | 4 | nt | nt | -2 | nt | nt | nt | nt
CCSc1nc2c(c(=O)[nH]1)C(c1cccnc1)C(C(=O)OC)=C(C)N2 (stereo unspecified) | 2 | 39* | 9 | 2 | -16 | 6 | -2 | -1
CC(C)c1nc2sc3c(NCc4ccco4)ncnc3c2c2c1COC(C)(C)C2 | 4 | 6 | -12 | 0 | -13 | 15 | nt | nt
CC(C)(C)OC(=O)N[C@@H](Cc1ccccc1)C(=O)NCC1CCC(C(=O)O)CC1 (stereo partly specified) | 0 | 3 | -8 | -2 | -4 | -5 | nt | nt
O=C(NNC(=S)Nc1ccc(F)c(Cl)c1)c1ccccc1Br | 7 | -9 | -4 | 5 | -5 | -1 | nt | nt
CCN(CC)C(=O)COC(=O)c1cc(-c2ccco2)nc2ccccc12 | nt | 44* | -13 | 1 | -23 | nt | 19 | 0
COc1cccc(=O)c2c(C)n(CC(=O)c3ccccc3)c(C)c12 | 3 | 58* | 6 | 3 | -19 | 67* | -14 | -16
CC(/C=N/n1c(-c2cc(C)[nH]n2)n[nH]c1=S)=C\c1ccco1 | 0 | 45* | 9 | -1 | -19 | 7 | -16 | -5
CCC1CCCCN1C(=O)c1ccc2c(c1)C(=O)N(c1ccc(C)cc1)C2=O (stereo unspecified) | 0 | 17 | 4 | -3 | -46 | -2 | nt | nt
Cc1cccc(NC(=S)NN2CCOCC2)c1C | 0 | 2 | 9 | -1 | -2 | 0 | nt | nt
COc1ccc([C@H]2N[C@]3(CCCN(Cc4ccc(F)cc4)C3=O)[C@H]3C(=O)N(C)C(=O)[C@@H]23)cc1 | nt | nt | nt | 2 | nt | nt | nt | nt
CCc1ccc(C(C)NC(=O)COC(=O)c2ccc(-n3cnnn3)cc2)cc1 (stereo unspecified) | 0 | nt | nt | 0 | nt | nt | nt | nt
Cc1cccc(NS(=O)(=O)c2c(C)[nH]c(C)c2C(=O)N2CCCC2)c1 | 0 | 2 | -4 | 2 | -15 | -10 | nt | nt
SMILES | GRK2 aptamer HTS | NS3 helicase inh | GPR7 antag | DAGLB inh | DNA FID counter-1 | core dimer inh | NS3 helicase cf | DNA FID counter-2 | others
COc1ccc(CNC(=O)C(=O)c2cn(CC(=O)N3CCOCC3)c3ccccc23)cc1 | 0 | -6 | 0 | 0 | -42 | -4 | nt | nt
CC(C)CC(=O)C1=C(O)C(=O)N(Cc2ccccc2)C1c1ccccc1 (stereo unspecified) | nt | 36* | -6 | -1 | -22 | -2 | -26 | -12
O=C1OC(c2cccs2)=N/C1=C\c1ccc(-c2ccccc2Cl)o1 | nt | 71* | -1 | 7 | -25 | nt | 48* | 1
Cc1cc(=O)n(CCC(=O)O)c2ccccc12 | 0 | -1 | -20 | -2 | -1 | 2 | nt | nt
CC(=O)C(C(C)=O)c1c(Cl)c(O)c(O)c2c(C(=O)c3ccccc3)coc12 | 3 | 38* | -10 | 16 | -7 | 2 | -10 | 3
CCCC(=O)Nc1ccc(-c2csc(N/N=C\c3ccncc3)n2)cc1 | 2 | 38* | 5 | -9 | -8 | 7 | 12 | -3
C/C=C/C(O)c1ccc2ccccc2c1 (stereo unspecified) | 2 | 41* | -4 | nt | -11 | -4 | 0 | 4
COc1ccc(OCC(=O)N/N=C/C(C)=C/c2ccco2)c(Br)c1 | 0 | 45* | 14 | 3 | -33 | 3 | 5 | -6
CC1Sc2ccc(S(=O)(=O)CCC(=O)NC3CCCC(C)C3C)cc2NC1=O (stereo unspecified) | 1 | 54* | 1 | -1 | -46 | -12 | -13 | -31
Cc1ccc(-c2csc(/C(C#N)=C(\O)CN3CCN(C(=O)c4ccco4)CC3)n2)cc1 | 0 | 37* | 10 | 2 | -17 | 6 | 42* | -14
CC(=O)C1=C(O)C(=O)N(Cc2ccccc2)C1c1ccc(Br)cc1 (stereo unspecified) | 0 | 41* | 11 | 16 | -29 | 9 | 22 | -9
CCCc1c(C(=O)N/N=C/c2cccnc2)nnn1-c1nonc1N | 3 | 1 | 11 | -1 | -20 | -3 | nt | nt
COc1ccc(CCC(=O)N/N=C(\C)c2ccc3c(c2)OCO3)cc1 | 0 | -8 | -12 | -5 | -21 | 0 | nt | nt
O=C(O)c1ccccc1/C=N/NC(=O)c1cc(-c2ccco2)nc2ccccc12 | 0 | 42* | -2 | 3 | -20 | 41 | 68* | -21 | DNA FID DR=>79
